In ChEMBL document CHEMBL4138249, “Structure-activity analysis of CJ-15,801 analogues that interact with Plasmodium falciparum pantothenate kinase and inhibit parasite proliferation” (Eur J Med Chem, 2018):
Activity calls are given as the source filed them. No cut-off for these calls is given here.

How the values were obtained:
[1] = target: T1, Pantothenate kinase, putative (Plasmodium falciparum (isolate 3D7)) (UniProt Q8ILP4); test: Inhibition of pantothenate kinase in Plasmodium falciparum 3D7 trophozoites at 100 uM using [14C]pantothenate as substrate after 15 to 60 mins by TopCount scintillation counting method relative to control
T1 sequence (whole entry): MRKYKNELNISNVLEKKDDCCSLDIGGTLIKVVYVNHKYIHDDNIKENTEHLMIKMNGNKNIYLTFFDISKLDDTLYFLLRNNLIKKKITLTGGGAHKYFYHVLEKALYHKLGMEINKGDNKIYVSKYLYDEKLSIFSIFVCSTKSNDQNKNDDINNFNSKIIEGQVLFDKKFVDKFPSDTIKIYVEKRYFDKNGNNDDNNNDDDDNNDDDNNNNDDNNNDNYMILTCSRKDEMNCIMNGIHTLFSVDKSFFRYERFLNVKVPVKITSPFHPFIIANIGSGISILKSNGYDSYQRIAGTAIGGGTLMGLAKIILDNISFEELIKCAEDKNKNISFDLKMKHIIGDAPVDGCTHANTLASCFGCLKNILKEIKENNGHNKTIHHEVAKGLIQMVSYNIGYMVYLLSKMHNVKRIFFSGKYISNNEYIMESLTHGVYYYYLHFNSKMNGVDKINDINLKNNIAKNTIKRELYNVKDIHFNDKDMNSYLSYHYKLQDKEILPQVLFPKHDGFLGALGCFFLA
Procedure, shortened: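 [14C]Pantothenate phosphorylation by PanK in P. falciparum lysate with compound at 100 μM. Pantothenate was 1.8 μM for R-compounds and 1 μM for S-compounds. Incubation period was pre-set within the linear range; percent inhibition versus DMSO-only controls. 3–8 experiments in duplicate, SEM.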

[2] = test system: Plasmodium falciparum; test: Antimalarial activity against Plasmodium falciparum 3D7 infected in human erythrocytes after 96 hrs in presence of 1 uM pantothenate by SYBR green fluorescence-based method; type: functional, organism-based; conditions: 3D7, 96 h
Procedure, shortened: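 Blood-stage parasites cultured 96 h in medium with 1 μM pantothenate across a range of compound concentrations; IC50 is the concentration giving 50% inhibition of proliferation. Each experiment run in triplicate, 2–7 independent experiments; mean ± range/2 (n = 2) or SEM (n = 3–7).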

[3] = Cytotoxicity against human WI38 cells assessed as inhibition of cell proliferation at 100 uM after 48 hrs by CellTiter-Glo assay relative to control; type: cell-based, WI-38
Procedure, shortened: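 WI-38 proliferation measured over 48 h with compound at 100 μM; percent inhibition reported.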

[4] = Cytotoxicity against HEK293 cells assessed as inhibition of cell proliferation at 100 uM after 96 hrs by CellTiter-Glo assay relative to control; type: cell-based; conditions: human
Procedure, shortened: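 HEK-293 proliferation measured over 96 h with compound at 100 μM; percent inhibition reported.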

[5] = Selectivity index, ratio of cytotoxic concentration for HEK293 cells to IC50 for Plasmodium falciparum 3D7 infected in human erythrocytes in presence of 1 uM pantothenate; type: toxicity, cell-based; conditions: read-out: Selectivity Index
[6] = test system: Plasmodium falciparum; test: Ratio of IC50 for Plasmodium falciparum 3D7 infected in human erythrocytes in presence of 100 uM pantothenate to IC50 for Plasmodium falciparum 3D7 infected in human erythrocytes in presence of 1 uM pantothenate; type: functional
Procedure, shortened: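 Paired 96 h proliferation assays with parasites in medium containing 100 μM versus 1 μM pantothenate. Fold-increase = IC50 at 100 μM pantothenate divided by IC50 at 1 μM. Two independent experiments in triplicate; error is range/2.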

[7] = Cysteine reactivity at pH 7.4 after 2 hrs by 1H NMR analysis; type: physicochemical; conditions: pH 7.4, 2 h
Procedure, shortened: (§1)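 Compound mixed with glutathione or L-cysteine at pH 7.4 and monitored by NMR for 2 h. The first spectrum was acquired 15 min after mixing. N-ethylmaleimide served as a reactive Michael acceptor reference.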

[8] = target: T2, Pantothenate kinase, putative (Plasmodium falciparum (isolate 3D7), UniProt Q8ILP4); test: Inhibition of pantothenate kinase in Plasmodium falciparum 3D7 trophozoites using [14C]pantothenate as substrate after 15 mins by TopCount scintillation counting method
T2 sequence (Q8ILP4 whole entry): T1 sequence (whole entry)
Procedure, shortened: (§2)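 PanK activity in P. falciparum lysate with 1.8 μM [14C]pantothenate and increasing compound concentrations, 15 min incubation within the linear range. Percent inhibition from [14C]pantothenate phosphorylated versus no compound. 2–5 experiments in duplicate; mean ± range/2 or SEM.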

[9] = Selectivity index, ratio of cytotoxic concentration for human WI38 cells to IC50 for Plasmodium falciparum 3D7 infected in human erythrocytes in presence of 1 uM pantothenate; type: toxicity, cell-based; conditions: read-out: Selectivity Index
[10] = target: T1, Pantothenate kinase, putative (Plasmodium falciparum (isolate 3D7)); test: Inhibition of pantothenate kinase in Plasmodium falciparum 3D7 trophozoites at 1 to 100 uM using [14C]pantothenate as substrate after 15 mins by TopCount scintillation counting method; procedure, shortened: as §2
[11] = Drug metabolism in human erythrocytes infected with Plasmodium falciparum 3D7 trophozoites assessed as esterase-mediated compound hydrolysis at 1 mM after 3 hrs by 1H-13C-HSQC NMR analysis; type: ADME, cell-based; conditions: 1000 µM
Procedure, shortened: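 Infected erythrocytes (>95% parasitemia) incubated 3 h with 13C3-labelled or unlabelled compound. Metabolites were extracted from about 2 × 10^8 parasites and analysed by 1H-13C HSQC in D2O with 200 μM TSP as shift reference. Two independent experiments.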

[12] = Cysteine reactivity at pH 7.4 after 15 mins by 1H NMR analysis; type: physicochemical; conditions: pH 7.4, 0.25 h; procedure, shortened: as §1
[13] = test system: Plasmodium falciparum; test: Antimalarial activity against blood stage of Plasmodium falciparum in presence of pantothenate by [3H]hypoxanthine incorporation assay; type: functional, organism-based

Compound	inhibition [1]	IC50 [2]	inhibition at 48 h, 100 µM [3]	inhibition at 96 h, 100 µM [4]	Ratio IC50 [6]	also measured
CC(C)(CO)[C@@H](O)C(=O)N/C=C\C(=O)O	< 25%	> 200 µM	–	–	–	–
CC(C)(C)OC(=O)/C=C/NC(=O)[C@@H](O)C(C)(C)CO	< 25%	> 100 µM	14%	-8%	–	–
CCOC(=O)/C=C/NC(=O)c1cccnc1	inactive	> 200 µM	–	–	–	–
CCOC(=O)/C(C)=C/NC(=O)[C@H](O)C(C)(C)CO	Active	> 200 µM	–	–	–	inhibition [10]: inactive
COC(=O)/C=C\NC(=O)[C@@H](O)C(C)(C)CO	< 25%	> 100 µM	-20%	-12%	–	–
COC(=O)/C=C/NC(=O)[C@@H](O)C(C)(C)CO	< 25%	> 100 µM	-18%	-2%	–	–
CC(C)(CO)[C@@H](O)C(=O)N/[13CH]=[13CH]/[13C](=O)O	–	–	–	–	–	Drug metabolism [11]: Metabolite_Detected
CC(C)(CO)[C@@H](O)C(=O)N/[13CH]=[13CH]/[13C](=O)OCc1ccccc1	–	–	–	–	–	Drug metabolism [11]: Metabolite_Notdetected
CCOC(=O)/C=C/N1CCCCCC1=O	inactive	181 µM	–	–	0.9	–
CC(C)(CO)[C@H](O)C(=O)N/C=C/C(=O)OCc1ccccc1	< 25%	> 100 µM	19%	-6%	–	–
COC(=O)/C=C\NC(=O)[C@H](O)C(C)(C)CO	< 25%	> 200 µM	–	–	–	–
CCOC(=O)/C=C/NC(=O)[C@@H](O)C(C)(C)CO	< 25%	> 100 µM	-6%	-9%	–	–
CCOC(=O)/C=C\NC(=O)[C@H](O)C(C)(C)CO	< 25%	> 200 µM	1%	-6%	–	–
CCN1C(=O)C=CC1=O [N-ETHYLMALEIMIDE]	–	–	–	–	–	Drug metabolism [12]: Metabolite_Detected
CC(C)(CO)[C@H](O)C(=O)N/C=C\C(=O)O	< 25%	> 100 µM	-19%	-11%	–	–
COC(=O)/C=C/NC(=O)[C@H](O)C(C)(C)CO	> 90%	> 200 µM	4%	0%	–	inhibition [10]: Active
CC(C)(CO)[C@H](O)C(=O)N/C=C/C(=O)O	< 25%	> 100 µM	17%	-10%	–	–
CCOC(=O)/C=C\NC(=O)[C@@H](O)C(C)(C)CO	< 25%	> 100 µM	-6%	-6%	–	–
CC(C)(C)OC(=O)/C=C\NC(=O)[C@@H](O)C(C)(C)CO	< 25%	> 100 µM	26%	-11%	–	–
CCOC(=O)/C=C/NC(=O)[C@H](O)C(C)(C)CO	> 90%	159 µM	36%	-5%	>1.3	inhibition [10]: Active; selectivity ratio [5]: > 0.6; selectivity ratio [9]: > 0.6
CC(C)(CO)[C@H](O)C(=O)N/C=C\C(=O)OCc1ccccc1	< 25%	> 100 µM	-2%	-7%	–	–

Second part, led by results:

inhibition [1]	IC50 [2]	Compound	inhibition at 48 h, 100 µM [3]	inhibition at 96 h, 100 µM [4]	Ratio IC50 [6]	also measured
> 90%	13 µM	CC(C)(CO)[C@@H](O)C(=O)N/C=C/C(=O)OCc1ccccc1	19%	5%	>7.7	selectivity ratio [5]: > 8; Drug metabolism [7]: Metabolite_Notdetected; IC50 [8]: 0.14 µM; selectivity ratio [9]: > 8
inactive	144 µM	CCOC(=O)/C=C/NC(=O)[C@@H]1OC(C)(C)OCC1(C)C	–	–	0.9	–
< 25%	39 µM	CC(C)(C)OC(=O)/C=C\NC(=O)[C@H](O)C(C)(C)CO	-14%	-9%	1	–
inactive	158 µM	CCOC(=O)/C=C/NC(=O)c1ccccc1	–	–	1	–
> 90%	42 µM	CC(C)(C)OC(=O)/C=C/NC(=O)[C@H](O)C(C)(C)CO	0%	-1%	3.1	inhibition [10]: Active; selectivity ratio [5]: > 2; selectivity ratio [9]: > 2
inactive	61 µM	CCOC(=O)/C=C/N1CCCCCCCC1=O	–	–	1.4	–
< 25%	89 µM	CC(C)(CO)[C@@H](O)C(=O)N/C=C\C(=O)OCc1ccccc1	4%	7%	0.9	–
inactive	93 µM	CCOC(=O)/C=C/N1CCCCCCC1=O	–	–	1	–
87%	36 µM	CC(C)(CO)[C@@H](O)C(=O)N/C=C/C(=O)O	-23%	-17%	>2.8	IC50 [13]: 39 µM; selectivity ratio [5]: > 3; Drug metabolism [7]: Metabolite_Notdetected; IC50 [8]: 14 µM; selectivity ratio [9]: > 3
inactive	93 µM	CCOC(=O)/C(C)=C/NC(=O)[C@@H]1OC(C)(C)OCC1(C)C	–	–	1	–
inactive	120 µM	CCOC(=O)/C(C)=C/NC(=O)c1ccccc1	–	–	1	–
